Measured values of several laboratories.
Target: Calcium/calmodulin-dependent protein kinase type II subunit alpha (CAMK2A, Homo sapiens, UniProt Q9UQM7)

| Structure (SMILES) | observed | method | concentration | remaining binding [%] |
| --- | --- | --- | --- | --- |
| CN(CCCC(F)(F)F)c1nccc(-c2cnn3ncccc23)n1 | binding | – | 1 µM | 91 |
| N#CC1(c2ccccn2)CCN(Cc2cc(C(=O)N3CCCC3)c(=O)n3ccccc23)CC1 | cell-free assay | competition with immobilised ligand | 1 µM | 84 |
| CC1CCCN1c1nccc(-c2cnn3ncccc23)n1 (stereo not shown) | binding | – | 1 µM | 90 |
| CNC(=O)[C@@H]1CC[C@@H](n2c(-c3ccc4cnccc4c3)nc3ccc(C(=O)NCc4cccc(C(N)=O)c4)cc32)C1 | binding | competition with immobilised ligand | 1 µM | 100 |
| O=C(NC[C@@H]1[C@H]2CN(C(=O)OCc3cc(C(F)(F)F)cc(C(F)(F)F)c3)C[C@@H]12)c1ccc2[nH]nnc2c1 | cell-free assay | competition with immobilised ligand | 1 µM | 91 |
| O=C(c1ccc(Nc2ncc(Cl)c(-c3cc4ccccc4s3)n2)cc1)N1CCC(N2CCCC2)CC1 | binding | competition with immobilised ligand | 1 µM | 75 |
| NS(=O)(=O)c1cc(NC(=O)Cc2ccccc2)ccc1Oc1cccc(Cl)c1 | cell-free assay | competition with immobilised ligand | 1 µM | 96 |
| Cc1cnn2ncc(-c3ccnc(N(C)C)n3)c2c1 | binding | – | 1 µM | 86 |
| O=C(NCCCN1CCOCC1)c1ccc(Nc2ncc(Cl)c(-c3ccc(Cl)s3)n2)cc1 | binding | competition with immobilised ligand | 1 µM | 91 |
| Cn1nc(C(=O)NCc2ccc(C(=O)O)cc2)cc1-c1ccc2[nH]ccc2c1 | cell-free assay | competition with immobilised ligand | 0.1 µM | 79 |
| N[C@H]1CCN(c2nccc(-c3cnn4ncccc34)n2)C1 | binding | – | 1 µM | 100 |
| O=C(Nc1cnc(Oc2ccc(F)cc2)nc1)N1CCc2ncccc2[C@@H]1c1ccc(F)cc1 | cell-free assay | competition with immobilised ligand | 1 µM | 92 |
| CCN1CCN(Cc2ccc(C(=O)Nc3ccc(C)c(Oc4ccc5c(c4)CC(=O)N5)c3)cc2C(F)(F)F)CC1 | binding | competition with immobilised ligand | 1 µM | 100 |
| c1cncc(-c2cccc(Nc3nccc(NC4CCCCC4)n3)c2)c1 | binding | competition with immobilised ligand | 10 µM | 84 |
| O=C(Nc1c[nH]nc1C(=O)NC1CCNCC1)c1cc(F)cc(F)c1 | binding | competition with immobilised ligand | 1 µM | 100 |
| O=C(NCCCN1CCOCC1)c1ccc(Nc2nccc(-c3cc4ccccc4s3)n2)cc1 | binding | competition with immobilised ligand | 1 µM | 68 |
| CN(C)c1ncc(F)c(-c2cnn3ncccc23)n1 | binding | – | 1 µM | 63 |
| COc1ncc2cc3ccccc3nc2c1C#N | cell-free assay | competition with immobilised ligand | 5 µM | 95 |
| CN(C)c1nccc(-c2cnc3ncccn23)n1 | binding | – | 1 µM | 92 |
| CCOC(=O)c1cc2cc(-c3cc(C(=O)NCc4ccc(C(=O)O)cc4)nn3C)ccc2[nH]1 | cell-free assay | competition with immobilised ligand | 0.1 µM | 76 |
| COc1cnc(Nc2cccc(S(N)(=O)=O)c2)nc1N1CCN(c2ccccc2)C(=O)C1 | binding | competition with immobilised ligand | 1 µM | 100 |
| C[C@@H]1CCN(c2nccc(-c3cnn4ncccc34)n2)C1 | binding | – | 1 µM | 80 |
